Compound activity deposited in PubChem by The Scripps Research Institute Molecular Screening Center.
Sampled rows, rich in hits. Any-hit rate of the full collection: about 1.9%.
NPY-Y2 PAM-ag – potentiates or activates human NPY-Y2 receptor; 220,000 tested, 0.45% active; cells expressing NPY-Y2, potentiator/agonist read-out; activation, % at 3.6 µM; P49146; in the data active means activation above about 27%;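 further: cells stimulated with NPY near EC25 plus isoproterenol at EC100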
Target sequence (P49146 whole entry, looked up): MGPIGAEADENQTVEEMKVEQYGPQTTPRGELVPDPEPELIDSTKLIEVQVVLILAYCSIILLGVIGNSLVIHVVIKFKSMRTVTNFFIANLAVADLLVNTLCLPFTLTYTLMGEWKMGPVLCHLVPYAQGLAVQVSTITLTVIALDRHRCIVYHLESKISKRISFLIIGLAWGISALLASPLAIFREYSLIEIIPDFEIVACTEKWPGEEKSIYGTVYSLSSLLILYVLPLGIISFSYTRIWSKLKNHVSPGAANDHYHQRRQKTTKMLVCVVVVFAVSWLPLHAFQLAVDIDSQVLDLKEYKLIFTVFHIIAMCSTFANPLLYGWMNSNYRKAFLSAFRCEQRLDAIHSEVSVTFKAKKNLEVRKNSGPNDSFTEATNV
NPY-Y1 antag – blocks the human neuropeptide Y Y1 receptor; HEK293-CNG Y1 cells, membrane potential fluorescence; NPY at EC95, then isoproterenol; inhibition, % at 3.6 µM; 200,000 tested, 1% active; AID 1040;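 active means inhibition above the campaign mean inhibition of all tested compounds plus 3 SD, cut at about 20% in these data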
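Assay system: HEK293 cells with Y1 receptor plus CNG channel | Probe or stimulus: NPY (25 nM), isoproterenol (1 µM), Ro 20-1724 (25 µM) | Timing: Compound incubation 1 h at room temperature, readout 45 min post-stimulation | Measured by: Membrane-potential fluorescent dye readout | Benchmarks: High control isoproterenol alone, low control NPY with isoproterenol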
NPY-Y1 PAM-ag – potentiators or agonists of human neuropeptide Y receptor Y1; 220,000 tested, 0.37% active; P25929; activation, % at 3.6 µM; NPY-Y1 expressing cells, potentiator/agonist activation; in the data active means activation above about 33%, passing the limit was not always enough;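 further: cells stimulated with NPY at EC10 then isoproterenol at EC100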
NPY-Y2 antag – blocks the human neuropeptide Y Y2 receptor; P49146; NPY-Y2 expressing cells, antagonist mode; inhibition, % at 2.7 µM; 140,000 tested, 0.99% active; in the data active means inhibition above about 17%
Each line names hits and unclear results; the compound was inactive in the other large screens; ! = not active in a repeat.

c1ccc2c(N3CCCCC3)nc(N3CCCC3)nc2c1	NPY-Y1 antag 56, NPY-Y2 antag 32
CC12COC3(C(=O)Nc4ccccc4)CC1CCC32C (stereo not given)	none (no result: NPY-Y2 antag)
CCCNC(=O)c1sc2c(c1C(=O)Nc1ccccn1)CCCC2	NPY-Y1 antag 21 (no result: NPY-Y2 antag)
O=C(N/N=C/c1ccc(F)cc1)c1sccc1OCc1ccc(F)cc1	NPY-Y2 antag 23
CSCCC(NS(=O)(=O)/C=C/c1ccccc1)C(=O)NCCc1ccc(S(N)(=O)=O)cc1 (stereo not given)	none (no result: NPY-Y1 antag, NPY-Y2 antag)
O=C(Nc1ccc2nc(SCc3ccc(Cl)cc3)sc2c1)c1ccccc1C(=O)N1CCOCC1	none
Cc1ccc(SCc2[nH]nc3c2C(c2ccc(C)o2)C(C#N)=C(N)O3)cc1 (stereo not given)	NPY-Y1 antag 120, NPY-Y2 antag 79
COc1ccc(OCC(O)CN2CCCCC2)cc1 (stereo not given)	none
CN=c1scc(-c2ccccc2F)n1/N=C/c1ccc(O)c(O)c1O	NPY-Y2 PAM-ag 29, NPY-Y1 PAM-ag 42 (no result: NPY-Y2 antag)
Cc1ccc(NC(=O)CCC(=O)OCC(=O)c2ccc(Oc3ccc([N+](=O)[O-])cc3)cc2)cc1C	none
COC(=O)Nc1nc(-c2ccccc2)c(C(=O)c2ccccc2)s1	NPY-Y1 antag 30
COc1ccc(Nc2nc(N3CCCCC3)nc3ccccc23)c(OC)c1	NPY-Y1 antag 41, NPY-Y2 antag 50
CCOC(=O)CSc1nc2ccc(NC(C)=O)cc2s1	NPY-Y2 PAM-ag 58, NPY-Y1 PAM-ag 72
COc1cc2c(cc1OC)-c1cc(NC3CCCCC3)nc(=O)n1CC2	NPY-Y1 antag 33
O=C(Nc1ccc(Cl)cc1)c1csc(-c2ccncc2)n1	none (no result: NPY-Y2 antag)
CCOCCCNC(=O)c1ccc(N2CCCC2)c(NS(=O)(=O)c2ccc(C)cc2)c1	NPY-Y2 PAM-ag 33, NPY-Y1 PAM-ag 58 (no result: NPY-Y2 antag)
Cc1nc(CCNC(=O)c2cccs2)cs1	none
Fc1ccc(CNC(=S)Nc2ccccc2Cl)cc1	none
O=C(COc1ccc(Br)cc1)Nc1ccc([N+](=O)[O-])cn1	NPY-Y1 antag 21
COC(=O)CN1C(c2ccccc2)=Nc2ccc(Cl)cc2C1c1ccccc1 (stereo not given)	NPY-Y1 antag 27, NPY-Y2 antag 22
Cc1ccc2nc(-c3ccccn3)c(Nc3ccccc3C)n2c1	NPY-Y2 PAM-ag 36, NPY-Y1 PAM-ag 46 (no result: NPY-Y2 antag)
COc1cccc(CNCCc2c[nH]c3ccccc23)c1OCc1ccccc1	NPY-Y1 antag 50, NPY-Y2 antag 24
N#Cc1c(N2CCCCC2)nc(N2CCCCC2)c2c1CCN(Cc1ccccc1)C2	NPY-Y1 antag 23, NPY-Y2 antag 25
Cn1c(-c2ccc(Cl)cc2)cnc1NCc1cc2c(cc1[N+](=O)[O-])OCO2	NPY-Y2 PAM-ag 47, NPY-Y1 PAM-ag 47
COC(=O)CNC(c1ccccc1)c1cc(C)ccc1NC(=O)c1cccc(Cl)c1 (stereo not given)	NPY-Y1 antag 28, NPY-Y2 antag 17
CC(C)(C)C1CCc2c(sc3nc(SCC(=O)O)nc(N)c23)C1 (stereo not given)	NPY-Y2 PAM-ag 101, NPY-Y1 PAM-ag 105 (no result: NPY-Y1 antag, NPY-Y2 antag)
CC(C)COP(=O)(OCC(C)C)C(Nc1ccccc1)c1ccccc1 (stereo not given)	none (no result: NPY-Y1 antag, NPY-Y2 antag)
NS(=O)(=O)c1cccc(NS(=O)(=O)c2ccc(/C=C/C(=O)OCC(=O)c3ccccc3)cc2)c1	none (no result: NPY-Y2 antag)
Cc1cccc(NC(=O)CCC(=O)OCC(=O)c2ccc(Oc3ccc([N+](=O)[O-])cc3)cc2)c1	NPY-Y2 PAM-ag 47, NPY-Y1 PAM-ag 53
N=c1n(CCN2CCOCC2)c2ccccc2n1CC(=O)c1ccc(Cl)c(Cl)c1	none
Cc1cncn1CCc1nc2c3ccccc3nc(SCC(=O)Nc3cccc(Cl)c3)n2n1	NPY-Y1 antag 49, NPY-Y2 antag 33
CN(c1cccc(NC(=O)c2ccc(C(C)(C)C)cc2)c1)S(C)(=O)=O	none (no result: NPY-Y2 antag)
CN(Cc1ccccc1)c1ccc(S(=O)(=O)N2CCC(C(=O)O)CC2)cc1[N+](=O)[O-]	none (no result: NPY-Y2 antag)
CCn1c(SCC(=O)N/N=C/c2c[nH]c3ccccc23)nnc1-c1ccc(C(C)(C)C)cc1	NPY-Y2 PAM-ag 44, NPY-Y1 PAM-ag 49
Cc1ccc(-n2cc(CN3CCN(C(=O)c4ncn[nH]4)CC3)c(-c3ccc(F)cc3)n2)cc1	none (no result: NPY-Y1 antag, NPY-Y2 antag)
CCN(CC)S(=O)(=O)c1cccc(NC(=O)COc2ccc(C#N)cc2OC)c1	none
Cc1oc2cc(O)ccc2c(=O)c1Oc1ccccc1	none
CC(NC(=O)COc1ccccc1F)C1CC2CCC1C2 (stereo not given)	none (no result: NPY-Y2 antag)
Clc1cccc(Cl)c1CSc1cc2c(nn1)-c1ccccc1CC2	none
CCN(Cc1ccccc1)c1ccc(N=Nc2nn(C)c(C)c2[N+](=O)[O-])cc1	NPY-Y2 PAM-ag 41, NPY-Y1 PAM-ag 58
COc1ccc(-n2cc(CNCCCN3CCCC3=O)c(-c3ccccc3Cl)n2)cc1	NPY-Y1 antag 20 (no result: NPY-Y2 antag)
Cn1c(-c2ccc(Br)o2)nc2ccccc21	none
CC(C(=O)N1CCN(Cc2ccc3c(c2)OCO3)CC1)c1ccc([N+](=O)[O-])cc1 (stereo not given)	none (no result: NPY-Y2 antag)
O=C(NC1=C(Nc2ccc(Cl)cc2)C(=O)c2ccccc2C1=O)c1ccccc1	none
CCc1ccccc1NC(=O)C1c2ccccc2Oc2ccccc21	none
Cn1c(=N)n(CC(O)c2ccco2)c2ccccc21 (stereo not given)	none
CCC(C)(C(=O)NC1CCCCC1)N(Cc1cccs1)C(=O)Cc1cccs1 (stereo not given)	NPY-Y1 antag 59, NPY-Y2 antag 39
CC1c2ccccc2SC(CCCN(C)C)c2ccccc21 (stereo not given)	none
CCC(=O)Nc1c(C#N)c2nc3ccccc3nc2n1C1CCCCC1	none
COC(=O)Nc1ccc(S(=O)(=O)Nc2ccc(C)cc2)cc1	none
CCOC(=O)c1ccc(CC(=O)c2ccc(O)cc2O)o1	NPY-Y2 PAM-ag 35
CC(Nc1ccc2c(c1)OCCO2)C(=O)N1c2ccccc2CC1C (stereo not given)	none (no result: NPY-Y2 antag)
CNc1ccc(C(O)(C(F)(F)F)C(F)(F)F)cc1C(O)(C(F)(F)F)C(F)(F)F	NPY-Y2 PAM-ag 58, NPY-Y1 PAM-ag 46
Cc1ccc(Cl)cc1N1CCN(CC(=O)Nc2ccc(CN3CCCCC3)cc2)CC1	NPY-Y1 antag 36
CCOc1ccc(CNCCNC(=O)c2nonc2N)cc1	none (no result: NPY-Y2 antag)
O=C(c1ccc(C#CC2(O)CCCCC2)cc1)N1CCN(C(c2ccccc2)c2ccccc2)CC1	none
Cc1ccccc1Nc1c(-c2cccnc2)nc2ccc(Br)cn12	NPY-Y2 PAM-ag 74, NPY-Y1 PAM-ag 79 (no result: NPY-Y2 antag)
Cc1ccc(OCc2nc(C#N)c(N3CCN(Cc4ccccc4)CC3)o2)cc1	NPY-Y1 antag 23, NPY-Y2 antag 41
CN(C)CCCN(C(=O)c1sc2ccccc2c1Cl)c1nc2c(F)cccc2s1	NPY-Y1 antag 20, NPY-Y2 antag 18
CCS(=O)(=O)C1=NN2C(=N)/C(=C\c3ccc(SCc4ccco4)o3)C(=O)N=C2S1	none (no result: NPY-Y2 antag)
Fc1ccc(C(c2nnnn2CCc2ccccc2)N2CCCc3ccccc32)cc1 (stereo not given)	NPY-Y1 antag 27, NPY-Y2 antag 38
